# Measured values taken from ChEMBL document CHEMBL3351651 (Bioorg Med Chem, 2014).
# How the values were obtained:
# Mus musculus [1] = assay: Hypolipidiemic activity in tyloxapol-induced ICR mouse hyperlipidemic model assessed as reduction in serum LDL-cholesterol level at 100 mg/kg, ip after 24 hrs; assay type: functional; design: scale not given: the % may be the effect or the level left; conditions: route intraperitoneal
# Mus musculus [2] = assay: Hypolipidiemic activity in tyloxapol-induced ICR mouse hyperlipidemic model assessed as reduction in serum cholesterol level at 25 mg/kg, ip after 24 hrs; assay type: functional; design: scale not given: the % may be the effect or the level left; conditions: route intraperitoneal
# Mus musculus [3] = assay: Hypolipidiemic activity in tyloxapol-induced ICR mouse hyperlipidemic model assessed as reduction in serum LDL-cholesterol level at 25 mg/kg, ip after 24 hrs; assay type: functional; design: scale not given: the % may be the effect or the level left; conditions: route intraperitoneal
# Mus musculus [4] = assay: Hypolipidiemic activity in tyloxapol-induced ICR mouse hyperlipidemic model assessed as reduction in serum cholesterol level at 100 mg/kg, ip after 24 hrs; assay type: functional; design: scale not given: the % may be the effect or the level left; conditions: route intraperitoneal
# Mus musculus [5] = assay: Hypolipidiemic activity in tyloxapol-induced ICR mouse hyperlipidemic model assessed as reduction in serum triglyceride level at 100 mg/kg, ip after 24 hrs; assay type: functional; design: scale not given: the % may be the effect or the level left; conditions: route intraperitoneal
# Mus musculus [6] = assay: Hypolipidiemic activity in tyloxapol-induced ICR mouse hyperlipidemic model assessed as increase in serum HDL-cholesterol level at 50 mg/kg, ip after 24 hrs; assay type: functional; conditions: route intraperitoneal
# Mus musculus [7] = assay: Hypolipidiemic activity in tyloxapol-induced ICR mouse hyperlipidemic model assessed as reduction in serum triglyceride level at 50 mg/kg, ip after 24 hrs; assay type: functional; design: scale not given: the % may be the effect or the level left; conditions: route intraperitoneal
# Mus musculus [8] = assay: Hypolipidiemic activity in tyloxapol-induced ICR mouse hyperlipidemic model assessed as reduction in serum cholesterol level at 50 mg/kg, ip after 24 hrs; assay type: functional; design: scale not given: the % may be the effect or the level left; conditions: route intraperitoneal
# Mus musculus [9] = assay: Hypolipidiemic activity in tyloxapol-induced ICR mouse hyperlipidemic model assessed as reduction in serum triglyceride level at 25 mg/kg, ip after 24 hrs; assay type: functional; design: scale not given: the % may be the effect or the level left; conditions: route intraperitoneal
# Mus musculus [10] = assay: Hypolipidiemic activity in tyloxapol-induced ICR mouse hyperlipidemic model assessed as increase in serum HDL-cholesterol level at 25 mg/kg, ip after 24 hrs; assay type: functional; conditions: route intraperitoneal
# Mus musculus [11] = assay: Hypolipidiemic activity in tyloxapol-induced ICR mouse hyperlipidemic model assessed as increase in serum HDL-cholesterol level at 100 mg/kg, ip after 24 hrs; assay type: functional; conditions: route intraperitoneal
# Mus musculus [12] = assay: Hypolipidiemic activity in tyloxapol-induced ICR mouse hyperlipidemic model assessed as reduction in serum LDL-cholesterol level at 50 mg/kg, ip after 24 hrs; assay type: functional; design: scale not given: the % may be the effect or the level left; conditions: route intraperitoneal
# [13] = Metabolic stability in presence of pepsin (unknown origin) assessed as retention time by HPLC analysis; assay type: ADME; conditions: human, isolated protein
# [14] = Metabolic stability in presence of alpha-chymotrypsin (unknown origin) assessed as retention time by HPLC analysis; assay type: ADME; conditions: human
# Mus musculus [15] = assay: Hypolipidiemic activity in tyloxapol-induced ICR mouse hyperlipidemic model assessed as reduction in serum cholesterol level at 17 mg/kg, ip after 24 hrs; assay type: functional; design: scale not given: the % may be the effect or the level left; conditions: route intraperitoneal
# In short: (§1)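 Male ICR mice (25–30 g) were kept at 24 °C with a 12 h light/dark cycle on standard pellet diet with free water. Hyperlipidemia was induced with tyloxapol (400 per table) and test agents were given ip. After 24 h, retro-orbital blood was centrifuged and serum TC, HDL-C and TG were measured. LDL-C was calculated by the Friedewald equation. Assays were run in duplicate; values are means of 6 mice.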
# Mus musculus [16] = assay: Hypolipidiemic activity in tyloxapol-induced ICR mouse hyperlipidemic model assessed as increase in serum HDL-cholesterol level at 17 mg/kg, ip after 24 hrs; assay type: functional; conditions: route intraperitoneal; in short: as §1
# Mus musculus [17] = assay: Hypolipidemic activity in tyloxapol-induced ICR mouse hyperlipidemic model assessed as reduction in serum triglyceride level at 17 mg/kg, ip after 24 hrs; assay type: functional; design: scale not given: the % may be the effect or the level left; conditions: route intraperitoneal; in short: as §1
# Mus musculus [18] = assay: Hypolipidiemic activity in tyloxapol-induced ICR mouse hyperlipidemic model assessed as reduction in serum LDL-cholesterol level at 17 mg/kg, ip after 24 hrs; assay type: functional; design: scale not given: the % may be the effect or the level left; conditions: route intraperitoneal; in short: as §1
Retention_time [13],Retention_time [14],Retention time [14],SMILES,Activity (Mus musculus [1]),Activity (Mus musculus [2]),Activity (Mus musculus [3]),Activity (Mus musculus [4]),Activity (Mus musculus [5]),Activity (Mus musculus [6]),Activity (Mus musculus [7]),Activity (Mus musculus [8]),Activity (Mus musculus [9]),Activity (Mus musculus [10]),Activity (Mus musculus [11]),Activity (Mus musculus [12]),Activity (Mus musculus [15]),Activity (Mus musculus [16]),Activity (Mus musculus [17]),Activity (Mus musculus [18])
8.57 min,8.58 min,,COc1cc(O)c(C(C)=O)cc1OC,-87.68%,-71.84%,-76.23%,-80.12%,-82.11%,44.07%,-80.92%,-80.09%,-59.63%,-4.75%,55.93%,-87.01%,,,,
13.81 min,13.8 min,,CCCCc1cc(OC)c(OCC(=O)OC)cc1O,-89.51%,-70.62%,-77.77%,-79.95%,-82.75%,-3.39%,-49.82%,-59.46%,-20.46%,11.86%,89.83%,-62.75%,,,,
6.95 min,,6.94 min,CCc1cc(OC)c(OC)cc1O,-83.93%,-67.13%,-72.47%,-75.85%,-81.65%,25.42%,-86.97%,-73.41%,-76.79%,33.9%,71.19%,-78.34%,,,,
12.45 min,12.44 min,,CCCCc1cc(OC)c(OC)cc1O,-74.69%,-70.1%,-74.78%,-70.1%,-83.94%,11.86%,-79.17%,-67.04%,-82.57%,23.73%,23.73%,-70.93%,,,,
7.78 min,7.78 min,,CCc1cc(OC)c(OCC(=O)OC)cc1O,-82.58%,-79.08%,-86.14%,-78.2%,-75.87%,28.81%,-59.63%,-69.22%,-72.94%,40.68%,-3.39%,-75.26%,,,,
13.84 min,13.83 min,,CCCC(=O)c1cc(OC)c(OC)cc1O,-88.74%,-74.28%,-80.65%,-83.26%,-79.36%,30.51%,-77.25%,-81.4%,-69.54%,33.9%,8.47%,-87.97%,,,,
8.67 min,8.68 min,,COC(=O)COc1cc(O)c(C(C)=O)cc1OC,-85.76%,-74.72%,-81.62%,-75.33%,-51.38%,1.69%,-74.77%,-72.71%,-28.62%,8.47%,13.56%,-76.9%,,,,
13.16 min,13.18 min,,CCCC(=O)c1cc(OC)c(OCC(=O)OC)cc1O,-79.4%,-78.38%,-84.7%,-73.23%,-73.58%,20.34%,-27.8%,-49.26%,-73.12%,30.51%,35.59%,-54.28%,,,,

# Continued, compound first:
SMILES,Retention_time [13],Retention_time [14],Retention time [14],Activity (Mus musculus [1]),Activity (Mus musculus [2]),Activity (Mus musculus [3]),Activity (Mus musculus [4]),Activity (Mus musculus [5]),Activity (Mus musculus [6]),Activity (Mus musculus [7]),Activity (Mus musculus [8]),Activity (Mus musculus [9]),Activity (Mus musculus [10]),Activity (Mus musculus [11]),Activity (Mus musculus [12]),Activity (Mus musculus [15]),Activity (Mus musculus [16]),Activity (Mus musculus [17]),Activity (Mus musculus [18])
CCCc1cc(OC)c(OCC(=O)OC)cc1O,,,,-81.23%,-79.77%,-89.32%,-74.02%,-71.38%,57.63%,-81.93%,-80.21%,-84.13%,91.53%,50.85%,-87.97%,,,,
CCCc1cc(OC)c(OC)cc1O,,,,-73.63%,-71.84%,-78.15%,-69.22%,-77.98%,25.42%,-73.85%,-66.7%,-82.75%,49.15%,15.25%,-71.61%,,,,
CCC(=O)c1cc(OC)c(OC)cc1O,,,,-88.35%,-81.69%,-86.72%,-81.43%,-80.92%,16.95%,-81.01%,-81.95%,-80.09%,6.78%,40.68%,-87.68%,,,,
CCC(=O)c1cc(OC)c(OCC(=O)OC)cc1O,,,,-81.33%,-68.18%,-72.18%,-74.46%,-75.41%,66.1%,-31.93%,-66.87%,-59.82%,-3.39%,45.76%,-76.03%,,,,
CCC(C)(C)C(=O)O[C@H]1C[C@@H](C)C=C2C=C[C@H](C)[C@H](CC[C@@H]3C[C@@H](O)CC(=O)O3)[C@H]21 [SIMVASTATIN],,,,,,,,,,,,,,,,-63.46%,292.2%,-57%,-84.31%
